According to ChEMBL document CHEMBL1131465, “Design, synthesis, and biological evaluation of conformationally constrained aci-reductone mimics of arachidonic acid” (J Med Chem, 1998):

Tests used:
[1] = species: Cavia porcellus; assay: (§1) Inhibition of CCl4 induced lipid peroxidation (LPO) of guinea pig hepatic microsomes at 300 uM concentration; format: functional; conditions: Liver
How it was run: (§2)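 Lipid peroxidation of polyunsaturated fatty acids in guinea pig liver microsomes was induced with CCl₄. Test compounds were used at 300 µM. Malondialdehyde (MDA) formation was quantified spectrophotometrically, and results are reported as percent inhibition.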

[2] = biological target: T1, Polyunsaturated fatty acid 5-lipoxygenase (Rattus norvegicus) (UniProt P12527); assay: Inhibition of 5-lipoxygenase of rat basophilic leukemia cells at 30 uM; format: cell-based; conditions: RBL-1
T1 sequence (whole entry): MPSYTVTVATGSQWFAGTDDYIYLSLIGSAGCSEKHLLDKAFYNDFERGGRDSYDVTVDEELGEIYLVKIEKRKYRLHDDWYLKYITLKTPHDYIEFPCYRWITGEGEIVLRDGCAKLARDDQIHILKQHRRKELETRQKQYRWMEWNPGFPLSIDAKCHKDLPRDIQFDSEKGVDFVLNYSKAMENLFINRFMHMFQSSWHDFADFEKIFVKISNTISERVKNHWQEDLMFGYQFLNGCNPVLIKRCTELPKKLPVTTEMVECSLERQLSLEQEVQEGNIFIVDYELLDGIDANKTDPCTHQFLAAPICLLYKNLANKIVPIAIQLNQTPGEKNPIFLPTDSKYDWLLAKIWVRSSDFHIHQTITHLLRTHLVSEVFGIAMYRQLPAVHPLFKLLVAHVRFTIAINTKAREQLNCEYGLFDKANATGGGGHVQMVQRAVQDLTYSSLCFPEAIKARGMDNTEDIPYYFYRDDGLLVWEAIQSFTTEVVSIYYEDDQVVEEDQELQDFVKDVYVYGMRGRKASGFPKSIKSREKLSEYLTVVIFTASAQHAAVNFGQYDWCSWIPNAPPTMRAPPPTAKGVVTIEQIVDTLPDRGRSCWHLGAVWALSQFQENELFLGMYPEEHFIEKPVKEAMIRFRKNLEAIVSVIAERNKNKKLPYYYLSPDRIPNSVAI
How it was run: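 5-LO source was a crude enzyme preparation from broken rat basophilic leukemia (RBL-1) cells. Compounds were screened at a single concentration of 30 µM, and results are reported as percent inhibition.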

[3] = species: Cavia porcellus; assay: as §1; format: functional; conditions: Liver; how it was run: as §2; remark: listed apart in the source
[4] = biological target: T2, Prostaglandin G/H synthase 1 (Ovis aries) (UniProt P05979); assay: Inhibition of Prostaglandin G/H synthase 1 isolated from ram (sheep) seminal vesicle at 300 uM; format: tissue-based
T2 sequence (whole entry): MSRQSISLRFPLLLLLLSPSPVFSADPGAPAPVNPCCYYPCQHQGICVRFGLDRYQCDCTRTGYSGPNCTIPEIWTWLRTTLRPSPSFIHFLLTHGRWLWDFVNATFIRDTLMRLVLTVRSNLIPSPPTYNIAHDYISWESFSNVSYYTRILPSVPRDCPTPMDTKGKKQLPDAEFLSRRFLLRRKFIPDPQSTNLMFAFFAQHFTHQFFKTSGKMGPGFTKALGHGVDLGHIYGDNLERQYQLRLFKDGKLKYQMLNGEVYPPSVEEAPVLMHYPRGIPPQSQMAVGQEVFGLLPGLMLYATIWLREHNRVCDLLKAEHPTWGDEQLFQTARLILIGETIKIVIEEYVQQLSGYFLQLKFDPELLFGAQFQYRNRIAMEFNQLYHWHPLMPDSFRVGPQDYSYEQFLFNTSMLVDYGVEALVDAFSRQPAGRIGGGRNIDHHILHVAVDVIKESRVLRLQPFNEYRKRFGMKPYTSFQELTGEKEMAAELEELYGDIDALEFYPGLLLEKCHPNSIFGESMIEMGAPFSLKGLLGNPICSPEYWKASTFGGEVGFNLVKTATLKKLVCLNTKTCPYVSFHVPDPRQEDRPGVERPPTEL

[5] = biological target: T3, Prostaglandin G/H synthase 2 (Ovis aries) (UniProt P79208); assay: Inhibition of Prostaglandin G/H synthase 2 from sheep placenta at 300 uM
T3 sequence (whole entry): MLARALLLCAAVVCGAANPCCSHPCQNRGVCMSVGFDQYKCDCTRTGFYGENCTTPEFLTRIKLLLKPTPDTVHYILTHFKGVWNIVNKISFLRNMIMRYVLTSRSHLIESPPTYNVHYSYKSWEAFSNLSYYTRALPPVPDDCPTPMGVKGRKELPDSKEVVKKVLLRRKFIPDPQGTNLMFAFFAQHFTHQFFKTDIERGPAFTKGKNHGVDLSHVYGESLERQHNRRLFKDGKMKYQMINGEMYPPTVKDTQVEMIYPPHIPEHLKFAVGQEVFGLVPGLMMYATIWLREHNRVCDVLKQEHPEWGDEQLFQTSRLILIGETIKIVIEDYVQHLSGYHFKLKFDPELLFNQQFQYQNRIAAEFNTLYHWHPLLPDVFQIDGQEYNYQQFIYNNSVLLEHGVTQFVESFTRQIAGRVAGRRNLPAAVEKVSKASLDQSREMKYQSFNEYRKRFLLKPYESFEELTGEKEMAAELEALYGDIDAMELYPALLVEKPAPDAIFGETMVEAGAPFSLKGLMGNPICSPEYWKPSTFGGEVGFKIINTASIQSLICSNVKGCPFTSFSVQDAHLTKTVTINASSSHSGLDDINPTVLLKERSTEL

[6] = biological target: T4, Polyunsaturated fatty acid 5-lipoxygenase (Rattus norvegicus, UniProt P12527); assay: Inhibitory activity against 5-lipoxygenase obtained from rat basophilic leukemia cells
T4 sequence (P12527 whole entry): T1 sequence (whole entry)
How it was run: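 IC50 was determined against 5-LO in a broken RBL-1 cell assay, using a crude enzyme preparation from rat basophilic leukemia cells.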

Row | SMILES | IC50 [1] [nM] | inhibition [2] [%] | inhibition [3] [%] | inhibition [4] [%] | inhibition [5] [%] | IC50 [6] [nM]
1 | Cc1c(C)c2c(c(C)c1O)CC[C@@](C)(CCC[C@H](C)CCC[C@H](C)CCCC(C)C)O2 [ALPHA-TOCOPHEROL] | 280000 | – | – | – | – | –
2 | Cc1ccccc1C#CCCC1OC(O)=C(O)C1=O (stereo unspecified) | – | 43 | 59 | 8 | 18 | –
3 | CCCCS(=O)(=O)Nc1ccccc1C#CCCC1OC(O)=C(O)C1=O (stereo unspecified) | – | 81 | 75 | 8 | 23 | –
4 | O=C1C(O)=C(O)OC1CCC#Cc1ccc(Cc2ccc(F)cc2)s1 (stereo unspecified) | – | 100 | – | – | – | 160
5 | C[C@H](C#Cc1ccc(Cc2ccc(F)cc2)s1)N(O)C(N)=O [ATRELEUTON] | – | – | – | – | – | 23
6 | CCCS(=O)(=O)Cc1ccccc1C#CCCC1OC(O)=C(O)C1=O (stereo unspecified) | – | 30 | 60 | 25 | 12 | –
7 | CCC/C=C\Cc1ccccc1/C=C\CCC1OC(O)=C(O)C1=O (stereo unspecified) | – | 99 | 68 | 37 | 28 | –
8 | CCC/C=C\Cc1ccccc1C#CCCC1OC(O)=C(O)C1=O (stereo unspecified) | – | 81 | 72 | 55 | 28 | 400
9 | CC(=O)Oc1ccccc1C(=O)O | – | 0 | 4 | 76 | 0 | –
10 | O=C1C(O)=C(O)OC1CCC#Cc1ccccc1CSc1ccccc1 (stereo unspecified) | – | 100 | 61 | 25 | 15 | 300
11 | CCCCCSCc1ccccc1C#CCCC1OC(O)=C(O)C1=O (stereo unspecified) | – | 90 | 62 | 67 | 45 | –
12 | CCCSCc1ccccc1C#CCCC1OC(O)=C(O)C1=O (stereo unspecified) | – | 82 | 72 | 38 | 20 | –
13 | O=C1C(O)=C(O)OC1CCC#Cc1ccccc1 (stereo unspecified) | – | 58 | 62 | 5 | 13 | –
